Molecules are shown by their SMILES. Activity calls are given as the source filed them. No cut-off for these calls is given here.

Test [1] concerns the target Trace amine-associated receptor 1 (Mus musculus, UniProt Q923Y8). In words: Agonist activity at mouse TAAR1 expressed in HEK293 cells coexpressing cAMP BRET biosensor assessed as induction of CAMP production after 20 mins by bioluminescence resonance energy transfer assay. It is filed as functional, cell-based. The essentials: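 HEK-293 cells transiently transfected with mTAAR1 (or empty vector as control) plus EPAC cAMP BRET biosensor. Read started immediately after agonist addition, continuing ~20 min. IBMX 200 μM final present throughout. Initial screen at 10 μM; actives then run as dose-response. Emission read in 465−505 and 515−555 nm windows, acceptor/donor ratio taken. EC50 from nonlinear one-site fit; 4−6 independent experiments, mean ± SEM.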
On the technique in general: Bioluminescence resonance energy transfer reports proximity on the nanometre scale.

For test [2], the target named is Trace amine-associated receptor 1 (Mus musculus) (UniProt Q923Y8). Description: Agonist activity at mouse TAAR1 expressed in HEK293 cells coexpressing cAMP BRET biosensor assessed as induction of CAMP production after 20 mins by bioluminescence resonance energy transfer assay relative to control. It is filed as functional, cell-based. The method, boiled down: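 Transient co-transfection of HEK-293 cells with mTAAR1 and the EPAC cAMP BRET biosensor; empty vector as control. Assayed with IBMX at 200 μM final. Screened at 10 μM, then dose-response on actives. Read-out is the acceptor/donor ratio from the 465−505 and 515−555 nm windows; time courses read for about 20 min after agonist addition. EC50 from nonlinear regression (one site specific binding); 4−6 independent experiments, mean ± SEM.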

For test [3], the system named is Heart. Description: Reduction in cardiac out put in male Wistar rat heart assessed as aortic and coronary flow after 30 mins by Cardiac perfusion technique. It is filed as functional, tissue-based. Particulars: 0.5 h. The essentials:
(§1)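 Male Wistar rats (275−300 g) were anesthetized with ether/air and given 1000 U heparin iv (femoral vein). The heart was excised and perfused as a working heart (atrial 20 cm, aortic 100 cm cannulae). After 5 min equilibration, it was perfused 60 min with buffer containing DMSO vehicle or escalating doses in DMSO. Cardiac output = aortic + coronary flow. 30-min values are expressed as % of baseline. IC50 from sigmoidal nonlinear regression; 3−7 hearts per group, mean ± SE.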

Test [4] deals with Mus musculus. Description: Induction of plasma glucose level in fasted CD1 mouse at 1.32 ug/kg, ip after 15 mins glucorefractometry relative to T0AM. It is filed as functional, organism-based. The method, boiled down: (§2)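 Male CD-1 mice were fasted 4 h (8 to 12 h) and given a single ip dose (1.32, 4 or 11 μg·kg−1) or saline; n = 10 per group. Tail-vein blood glucose was read by glucorefractometer 15 min after injection. One-way ANOVA with Student−Newman−Keuls post hoc test, P < 0.05; mean ± SEM.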

Test [5] relates to Heart. In words: Reduction in cardiac out put in male Wistar rat heart assessed as aortic and coronary flow at 20 to 40 uM after 30 mins by Cardiac perfusion technique. The class given is functional, tissue-based. The essentials: as §1
In test [6] the test system is Heart. Description: Reduction in cardiac out put in male Wistar rat heart assessed as aortic and coronary flow at 40 uM within 10 mins by Cardiac perfusion technique relative to control. It is filed as functional.
Test [7] relates to Heart. Description: Reduction in cardiac out put in male Wistar rat heart assessed as aortic and coronary flow measured as rate of duration of experiment at 40 uM by Cardiac perfusion technique. The class given is functional.
For test [8], the system named is Mus musculus. Description: Induction of plasma glucose level in fasted CD1 mouse at 4 ug/kg, ip after 15 mins glucorefractometry relative to T1AM. It is filed as functional, organism-based. The method, boiled down:
as §2

Chain of Trace amine-associated receptor 1 (Q923Y8 whole entry): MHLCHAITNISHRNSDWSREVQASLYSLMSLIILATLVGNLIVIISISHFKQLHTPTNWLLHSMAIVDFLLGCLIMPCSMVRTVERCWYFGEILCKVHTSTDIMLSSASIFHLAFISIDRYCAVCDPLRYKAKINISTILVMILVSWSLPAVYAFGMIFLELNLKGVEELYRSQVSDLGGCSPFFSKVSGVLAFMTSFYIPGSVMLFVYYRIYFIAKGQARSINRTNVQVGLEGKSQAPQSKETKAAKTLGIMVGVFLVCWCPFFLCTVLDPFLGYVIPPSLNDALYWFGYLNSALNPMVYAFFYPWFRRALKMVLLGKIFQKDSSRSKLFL
Chain of Trace amine-associated receptor 1 (Mus musculus) (Q923Y8 whole entry): as above

As to `NCCOc1ccc(Cc2ccc(O)cc2)cc1`, the EC50 in test [1] stood at 2200 nM. Also, the Emax in test [2] worked out at 80%.
As for `NCCc1ccc(Cc2ccc(N)cc2)cc1`, the EC50 in test [1] is 800 nM. For the same compound, the Emax in test [2] was 100%.
With `Nc1ccc(Cc2ccc(OCC(=O)O)cc2)cc1`, in the test with Heart [3], the IC50 is 30000 nM. Moreover, in the test with Mus musculus [4], the outcome was inactive.
As for `NCCc1ccc(Oc2ccc(O)cc2)c(I)c1`, the EC50 in test [1] was 189 nM. In the test on Heart [3], the IC50 amounted to 27000 nM.
`NCCc1ccccc1` [PHENETHYLAMINE]: the EC50 in test [1] was 138 nM.
Regarding `NCCOc1ccc(Cc2ccc(N)cc2)cc1`, in test [1], the EC50 is 1700 nM. Also, in test [2], the Emax stood at 40%. In addition, the IC50 in the test on Heart [3] is 34000 nM. Besides, in the test on Mus musculus [4], the result was inactive.
As to `Cc1cc(OCCN)ccc1Cc1ccc(N)cc1`, in test [1], the EC50 was 240 nM. Moreover, the Emax in test [2] was 75%. Besides, in the test on Heart [5], the inhibition result is “Active”. In addition, in the test on Heart [6], the inhibition at 40 µM worked out at 60%. The Time in the test on Heart [7] came out at 1 h. In the test on Heart [3], the IC50 is 30000 nM. In addition, the outcome in the test with Mus musculus [8] was Active.
Take `Cc1cc(OCC(=O)O)ccc1Cc1ccc(N)cc1`: the IC50 with Heart [3] amounted to 30000 nM. Also, in the test with Mus musculus [4], the result was Active.

The EC50 is the concentration that produces a half-maximal response. The Emax is the size of the effect at its maximum, as opposed to the concentration needed. What is called IC50 is the concentration needed to halve the response being measured. In general, inhibition refers to the change of the read-out against control, counted positive when it falls.

These data come from ChEMBL document CHEMBL3580610, “Design, Synthesis, and Evaluation of Thyronamine Analogues as Novel Potent Mouse Trace Amine Associated Receptor 1 (mTAAR1) Agonists” (J Med Chem, 2015).
